# Active and inactive are the calls of the source. No cut-off for these calls is given here.
# Assays:
# [1] = system: HepG2; experiment: Inhibition of TNFalpha-induced NFkappaB (unknown origin)-dependent transcriptional activity expressed in human HepG2 cells at 0.1 to 10 uM incubated for 1 hr prior to TNFalpha induction measured after 6 hrs by dual-luciferase reporter gene assay; format: cell-based
# How it was run: (§1)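 HepG2 cells in DMEM with 10% FBS were lipofectamine-transfected with 10 ng/well pGL4.32 NF-κB-Luc plus Renilla control. Compound in DMSO was given in fresh medium for 1 h at 37 °C, then TNFα (final 20 ng/ml) for 6 h. Cells were lysed in passive lysis buffer. Firefly light units were normalized to Renilla; one-way ANOVA.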
# [2] = system: HepG2; experiment: Cytotoxicity against human HepG2 cells assessed as cellular growth at 50 uM incubated for 1 hr prior to TNF alpha stimulation measured after 48 hrs by SRB assay; format: functional
# How it was run: (§2)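 HepG2 cells in DMEM with 10% FBS and penicillin/streptomycin were allowed to adhere 24 h, and a T0 plate was fixed. Compound was given for 1 h at 37 °C, with or without 20 ng/ml TNFα, then 48 h more. Cells were stained with 0.4% SRB for 30 min at RT, washed in 1% acetic acid, and solubilized in 10 mM Tris. OD read at 515 nm; one-way ANOVA.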
# [3] = system: HepG2; experiment: Cytotoxicity against human HepG2 cells assessed as cellular growth at 50 uM after 48 hrs by SRB assay in absence of TNFalpha; format: functional; how it was run: as §2
# [4] = system: HepG2; experiment: Inhibition of TNFalpha-induced NFkappaB (unknown origin)-dependent transcriptional activity expressed in human HepG2 cells at 1 uM incubated for 1 hr prior to TNFalpha induction measured after 6 hrs by dual-luciferase reporter gene assay; format: cell-based; how it was run: as §1
# [5] = system: UACC-62; experiment: Cytotoxicity against human UACC62 cells after 48 hrs by SRB assay; format: functional; details: UACC-62, 48 h
# How it was run: (§3)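 Screened by the NCI Developmental Therapeutics Program in dose-response format. GI50 was determined by the sulforhodamine B protocol.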
# [6] = system: OVCAR-4; experiment: Cytotoxicity against human OVCAR4 cells after 48 hrs by SRB assay; format: functional; details: OVCAR-4, 48 h; how it was run: as §3
# [7] = system: HCT-15; experiment: Cytotoxicity against human HCT15 cells after 48 hrs by SRB assay; format: functional; details: HCT-15, 48 h; how it was run: as §3
# [8] = system: HCC 2998; experiment: Cytotoxicity against human HCC2998 cells after 48 hrs by SRB assay; format: functional; details: HCC 2998, 48 h; how it was run: as §3
# [9] = system: SF-268; experiment: Cytotoxicity against human SF268 cells after 48 hrs by SRB assay; format: functional; details: SF-268, 48 h; how it was run: as §3
# [10] = system: IGROV-1; experiment: Cytotoxicity against human IGROV1 cells after 48 hrs by SRB assay; format: functional; details: IGROV-1, 48 h; how it was run: as §3
# [11] = system: EKVX; experiment: Induction of apoptosis in TNFalpha-stimulated human EKVX cells at 1 uM incubated for 1 hr prior to TNFalpha stimulation measured after 18 hrs by TUNEL assay; format: functional, cell-based
# How it was run: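 EKVX cells in RPMI 1640 with 10% FBS were grown on glass coverslips. Compound was given for 1 h at 37 °C, then 20 ng/ml TNFα for 18 h. Cells were fixed in 3.7% paraformaldehyde, treated with proteinase K for 30 min, then TUNEL-labelled with streptavidin-fluorescein plus DAPI. Scored by fluorescence microscopy.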
# [12] = system: RXF 393; experiment: Cytotoxicity against human RXF393 cells after 48 hrs by SRB assay; format: functional; details: RXF 393, 48 h; how it was run: as §3
# [13] = system: Hs-578T; experiment: Cytotoxicity against human Hs578T cells after 48 hrs by SRB assay; format: functional; how it was run: as §3
# [14] = system: PC-3; experiment: Cytotoxicity against human PC3 cells after 48 hrs by SRB assay; format: functional; details: PC-3, 48 h; how it was run: as §3
# [15] = system: SN12C; experiment: Cytotoxicity against human SN12C cells after 48 hrs by SRB assay; format: functional; how it was run: as §3
# [16] = Cytotoxicity against human NCI-ADR-RES cells after 48 hrs by SRB assay; format: functional; how it was run: as §3
# [17] = system: CAKI-1; experiment: Cytotoxicity against human Caki1 cells after 48 hrs by SRB assay; format: functional; details: CAKI-1, 48 h; how it was run: as §3
# [18] = system: DU-145; experiment: Cytotoxicity against human DU145 cells after 48 hrs by SRB assay; format: functional; details: DU-145, 48 h; how it was run: as §3
# [19] = system: SK-MEL-28; experiment: Cytotoxicity against human SK-MEL-28 cells after 48 hrs by SRB assay; format: functional; details: SK-MEL-28, 48 h; how it was run: as §3
# [20] = system: SNB-19; experiment: Cytotoxicity against human SNB19 cells after 48 hrs by SRB assay; format: functional; details: SNB-19, 48 h; how it was run: as §3
# [21] = system: HCT-116; experiment: Cytotoxicity against human HCT116 cells after 48 hrs by SRB assay; format: functional; details: HCT-116, 48 h; how it was run: as §3
# [22] = system: UO-31; experiment: Cytotoxicity against human UO31 cells after 48 hrs by SRB assay; format: functional; details: UO-31, 48 h; how it was run: as §3
# [23] = system: SF-295; experiment: Cytotoxicity against human SF295 cells after 48 hrs by SRB assay; format: functional; details: SF-295, 48 h; how it was run: as §3
# [24] = system: 786-0; experiment: Cytotoxicity against human 786-0 cells after 48 hrs by SRB assay; format: functional; details: 786-0, 48 h; how it was run: as §3
# [25] = Cytotoxicity against human SKOC3 cells after 48 hrs by SRB assay; format: functional; details: SKOC3, 48 h; how it was run: as §3
# [26] = system: T47D; experiment: Cytotoxicity against human T47D cells after 48 hrs by SRB assay; format: functional; how it was run: as §3
# [27] = system: OVCAR-3; experiment: Cytotoxicity against human OVCAR3 cells after 48 hrs by SRB assay; format: functional; details: OVCAR-3, 48 h; how it was run: as §3
# [28] = system: SF-539; experiment: Cytotoxicity against human SF539 cells after 48 hrs by SRB assay; format: functional; details: SF-539, 48 h; how it was run: as §3
# [29] = system: SW-620; experiment: Cytotoxicity against human SW620 cells after 48 hrs by SRB assay; format: functional; details: SW-620, 48 h; how it was run: as §3
# [30] = system: OVCAR-8; experiment: Cytotoxicity against human OVCAR8 cells after 48 hrs by SRB assay; format: functional; details: OVCAR-8, 48 h; how it was run: as §3
# [31] = system: Malme-3M; experiment: Cytotoxicity against human MALME-3M cells after 48 hrs by SRB assay; format: functional; how it was run: as §3
# [32] = system: UACC-257; experiment: Cytotoxicity against human UACC257 cells after 48 hrs by SRB assay; format: functional; details: UACC-257, 48 h; how it was run: as §3
# [33] = system: A498; experiment: Cytotoxicity against human A498 cells after 48 hrs by SRB assay; format: functional; details: A498, 48 h; how it was run: as §3
# [34] = system: LOX IMVI; experiment: Cytotoxicity against human LOXIMVI cells after 48 hrs by SRB assay; format: functional; how it was run: as §3
# [35] = system: MDA-MB-435; experiment: Cytotoxicity against human MDA-MB-435 cells after 48 hrs by SRB assay; format: functional; details: MDA-MB-435, 48 h; how it was run: as §3
# [36] = system: MCF7; experiment: Cytotoxicity against human MCF7 cells after 48 hrs by SRB assay; format: functional; details: MCF7, 48 h; how it was run: as §3
# [37] = system: SK-MEL-2; experiment: Cytotoxicity against human SK-MEL-2 cells after 48 hrs by SRB assay; format: functional; details: SK-MEL-2, 48 h; how it was run: as §3
# [38] = system: BT-549; experiment: Cytotoxicity against human BT549 cells after 48 hrs by SRB assay; format: functional; details: BT-549, 48 h; how it was run: as §3
# [39] = system: SNB-75; experiment: Cytotoxicity against human SNB75 cells after 48 hrs by SRB assay; format: functional; details: SNB-75, 48 h; how it was run: as §3
# [40] = system: MDA-MB-231; experiment: Cytotoxicity against human MDA-MB-231 cells after 48 hrs by SRB assay; format: functional; details: MDA-MB-231, 48 h; how it was run: as §3
# [41] = system: COLO 205; experiment: Cytotoxicity against human COLO205 cells after 48 hrs by SRB assay; format: functional; details: COLO 205, 48 h; how it was run: as §3
# [42] = system: M14; experiment: Cytotoxicity against human M14 cells after 48 hrs by SRB assay; format: functional; details: M14, 48 h; how it was run: as §3
# [43] = system: TK-10; experiment: Cytotoxicity against human TK10 cells after 48 hrs by SRB assay; format: functional; details: TK-10, 48 h; how it was run: as §3
# [44] = system: U-251; experiment: Cytotoxicity against human U251 cells after 48 hrs by SRB assay; format: functional; details: U-251, 48 h; how it was run: as §3
# [45] = system: KM12; experiment: Cytotoxicity against human KM12 cells after 48 hrs by SRB assay; format: functional; details: KM12, 48 h; how it was run: as §3
structure (smiles),measurement,setting,value
Nc1ccc2ncnc(NCCc3ccc(Oc4ccccc4)cc3)c2c1,inhibition,[1],Active
c1ccc2c(NCCc3ccc4c(c3)OCO4)ncnc2c1,Activity,[2],-28.1%
same,Activity,[3],-20.1%
same,inhibition,[4],Active
c1ccc(-c2nc(NCCc3c[nH]c4ccccc34)c3ccccc3n2)cc1,GI50,[5],2000 nM
same,Activity,[2],-46.7%
same,GI50,[6],3600 nM
same,GI50,[7],2500 nM
same,GI50,[8],2100 nM
same,GI50,[9],4600 nM
same,GI50,[10],3200 nM
same,Activity,[11],Active
same,GI50,[12],1900 nM
same,GI50,[13],3400 nM
same,GI50,[14],2400 nM
same,GI50,[15],3900 nM
same,GI50,[16],2600 nM
same,GI50,[17],3100 nM
same,GI50,[18],4700 nM
same,GI50,[19],6200 nM
same,GI50,[20],5100 nM
same,inhibition,[1],Active
same,GI50,[21],2800 nM
same,GI50,[22],3000 nM
same,GI50,[23],2000 nM
same,GI50,[24],2500 nM
same,GI50,[25],3700 nM
same,GI50,[26],2400 nM
same,GI50,[27],2900 nM
same,GI50,[28],2000 nM
same,GI50,[29],3000 nM
same,GI50,[30],2200 nM
same,GI50,[31],2800 nM
same,Activity,[3],-35.3%
same,GI50,[32],3200 nM
same,inhibition,[4],Active
same,GI50,[33],2000 nM
same,GI50,[34],2200 nM
same,GI50,[35],2300 nM
same,GI50,[36],4200 nM
same,GI50,[37],3000 nM
same,GI50,[38],4400 nM
same,GI50,[39],5900 nM
same,GI50,[40],3100 nM
same,GI50,[41],2200 nM
same,GI50,[42],2600 nM
same,GI50,[43],2800 nM
same,GI50,[44],3200 nM
same,GI50,[45],2800 nM
Oc1ccc(CN2CCN(c3nc(-c4ccccc4)nc4ccccc34)CC2)cc1,Activity,[2],-49.1%
same,Activity,[3],-37.6%
same,inhibition,[4],Active
Oc1ccccc1CN1CCN(c2nc(-c3ccccc3)nc3ccccc23)CC1,Activity,[2],13%
same,Activity,[3],14.6%
same,inhibition,[4],Active
Oc1ccc(Br)cc1CN1CCN(c2ncnc3ccccc23)CC1,Activity,[2],-29.9%
same,Activity,[3],-22%
same,inhibition,[4],Active
